NRP1-CendR mod: alters CendR peptide binding to human NRP-1; actives 0.85% (n = 360,000); inhibition, % at 25 µM; AID 602438; FAM-RPARPAR peptide binding to NRP-1, fluorescence polarization; O14786;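 active = inhibition or corrected inhibition above about 18%, plus a signal ratio from 0.5 to 1.5, limit read from the data, passing the limit was not always enough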
AI-2 QS mod: Vibrio harveyi AI-2 quorum sensing modulation. Vibrio harveyi JMH597 AI-2 luminescence/OD600 ratio, 9 h; stronger effect = lower value; strain lacks LuxN and CqsS sensors; 0 = neutral-control median. AID 2094. activity change, % at 7.5 µM. actives 0.4% (n = 300,000); in the data active = activity change below about -75%, passing the limit was not always enough; inconclusive = no clear call, values can overlap the other calls;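 note: luminescence divided by OD600 gain over 9 h not by final OD600 alone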
HIF activator: HIF pathway transcriptional activation. AID 1910. activation, % at 7.5 µM (by protocol). U2OS HRE-luciferase reporter, luminescence; normalized: DMSO 0%, desferrioxamine 100%. actives 0.32% (n = 300,000);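 active = mean activation of at least 10% of the iron chelator positive control signal, with at least half of replicates also reaching 10%; inconclusive = mean and replicate majority disagree about reaching 10%; inactive = mean and most replicates under 10%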
V-ATPase pHluor: alters yeast V-ATPase proton transport | S. cerevisiae, pHLuorin cytosolic pH fluorescence | response, % at 10 µM | actives 0.37% (n = 350,000) | AID 504577; in the data active = response mostly above about 7.3%, no sharp cut-off; inactive = mostly below about 5.4%; note: actives read high
T cruzi inh: T. cruzi replication inhibition | actives 1.4% (n = 300,000) | T. cruzi beta-gal in NIH3T3, luminescence, 90 h | inhibition, % (test concentration not listed) | AID 1885;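 active = mean inhibition across valid replicates above about 55%, limit read from the data; inconclusive = mean below that limit but half or more replicates reach it; inactive = mean below it, under half of replicates reach it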;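 note: signal also drops with host cell toxicity which is not excluded here; 0% = plate median of DMSO wells and 100% = zero luminescence signal; higher percent means less beta-gal luminescence so fewer parasites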
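compound dosing = single 50 nL compound addition per well in DMSO | material = NIH/3T3 host cells with β-galactosidase reporter T. cruzi | input = 5,000 host fibroblasts per well | timing = ≥90 h infection period, 3 h prior cell attachment | read-out basis = percent inhibition of parasite-derived β-gal signal | detection = GalScreen β-gal luminescence, detergent lysis, 60 min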
CR mimetic SO: caloric restriction mimetics inhibiting age-related superoxide in yeast; superoxide response (% of plate mean), % at 10 µM; S. cerevisiae aged cells, superoxide DHE fluorescence; stronger effect = lower value; actives 0.18% (n = 330,000); AID 2690;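 active = superoxide response under a set limit, about three screen SD below normal, cut at about 65% in these data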;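 note: yeast aged for seven days with compound at 30 °C before DHE staining; 100% = average MFI of all compound-treated wells on the plate with controls excluded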
* marks the source's active call; other numbers are inactive results; u = inconclusive; x = no result given. This is a sample that favours compounds with a hit; in the whole collection about 3% have one here.

SMILES | NRP1-CendR mod | AI-2 QS mod | HIF activator | V-ATPase pHluor | T cruzi inh | CR mimetic SO
CCOC(=O)c1ccc(NC(=O)CCc2ccc(CC)o2)cc1 | 2.6 | -14.2 | 0.2 | -2.2 | -9.5 | 100.8
CC1=CC(C)(C)N2C(=O)C3(N=C(N)NC(Nc4ccccc4)=N3)c3cc(C)cc1c32 (stereo unspecified) | 5.5 | 22.4 | 0.4 | -1.1 | 15.2 | 79.4
O=S(=O)(c1ccccc1)N1CCN=C1SCc1ccc(Cl)cc1 | -4.8 | 4.3 | -0.1 | 0.7 | 32.4 | 100.6
O=S1(=O)CC(N2CCN(CCO)CC2)CN1Cc1cn(Cc2ccccc2)nn1 (stereo unspecified) | 2.7 | x | x | x | x | x
COc1cc(C(N)=O)cc(Br)c1OC | 25.4* | -3.7 | -0.2 | -8.0 | -16.8 | 87.7
C/C(Cn1cnc([N+](=O)[O-])n1)=N\NC(=O)c1cccc(F)c1 | 0.4 | 21.6 | 3.3 | 4.6 | 62.8* | 100.1
COc1ccccc1NC(=O)COC(=O)c1ccc([N+](=O)[O-])s1 | -43.9 | -87.0* | -0.8 | 2.1 | 19.3 | 95.1
S=C(Nc1ccc2cn[nH]c2c1)Nc1ccccc1Cl | -5.0 | 20.5 | 10.6* | 8.0 | 0.7 | 102.7
COc1ccc2nc(SCC(=O)Nc3ccc(S(=O)(=O)N4CCCC4)cc3)c(C#N)cc2c1 | -36.8 | 16.2 | -0.2 | 2.7 | 28.0 | 89.2
O=C1/C(=N\S(=O)(=O)c2cccs2)C([n+]2ccccc2)=C([O-])c2ccccc21 | 124.0 | -2.7 | 0.2 | -1.1 | 2.2 | 155.8
Cc1ccc(-c2c(C#N)c(N)n3c(nc4ccccc43)c2C#N)cc1 | -57.0 | 15.6 | -0.2 | 1.8 | 26.4 | 92.0
Cc1nn(-c2ccc([N+](=O)[O-])cc2)c2c1C(c1cccc(Br)c1)N1C(=N2)C(=O)Nc2ccccc21 (stereo unspecified) | -111.9 | 10.2 | -1.8 | 6.0 | 81.8* | 100.7
CC(C)c1ccc(N(C(=O)c2snc(C(N)=O)c2N)C(C(=O)NC2CCCC2)c2ccncc2)cc1 (stereo unspecified) | -1.1 | 14.0 | 44.1* | 2.0 | 37.7 | 95.7
COC(=O)c1c(NC(=O)CN2C(=O)NC3(CCCCC3C)C2=O)sc2c1CCC2 (stereo unspecified) | -0.4 | x | x | -2.2 | x | 99.6
Cc1cccc(NC(=O)Cn2c(=O)oc3cc(S(=O)(=O)N4CCCC4)ccc32)n1 | 6.5 | 6.1 | -0.1 | -3.6 | -1.2 | 93.8
CCCCn1c(N)c(N(C(=O)CSc2nnnn2-c2ccccc2)C2CCCC2)c(=O)[nH]c1=O | 13.8 | x | x | 3.1 | x | 98.5
Cc1noc(C)c1-c1ccc(C(=O)NCc2ccco2)c2occc12 | -15.9 | x | x | x | x | x
CCOc1ccccc1C1c2[nH]c3ccccc3c2C[C@H]2C(=O)N(C3CCN(Cc4ccccc4)CC3)CC(=O)N12 (stereo partly specified) | 4.2 | 51.2 | -7.3 | -3.6 | 62.1* | 98.2
COc1ccc(CC(=O)NNS(=O)(=O)c2cccc([N+](=O)[O-])c2)cc1OC | 7.4 | 15.0 | 0.2 | 1.4 | -3.5 | 99.5
Cc1cccc(/N=C/c2c(O)c3ccccc3oc2=O)n1 | 0.6 | 20.3 | 0.9 | 1.5 | -16.2 | 119.5
COc1ccc(NC(=O)N(C)C[C@@H]2OCc3cnnn3CCCC(=O)N([C@H](C)CO)C[C@H]2C)cc1 | 1.1 | x | x | 0.4 | x | x
CN(C)CCN(C(=O)c1ccc(N2C(=O)CCC2=O)cc1)c1nc2cc3c(cc2s1)OCO3 | 7.1 | 2.6 | 0.3 | 0.0 | 56.7* | 93.1
CCCN1Cc2cccc(C(N)=O)c2C1=O | 49.2* | 15.7 | -0.1 | 2.3 | 2.3 | 101.8
CCCCCC(C)NC(=S)NC(=O)c1cc(S(=O)(=O)N2CCOCC2)ccc1C (stereo unspecified) | 26.1* | 39.3 | -1.2 | 2.9 | 14.7 | 98.0
Cc1cccc(NC(=O)c2ccccc2OCC(=O)N2CCOCC2)c1C | 3.8 | 8.6 | -0.2 | 2.2 | -6.5 | 82.4
SMILES | NRP1-CendR mod | AI-2 QS mod | HIF activator | V-ATPase pHluor | T cruzi inh | CR mimetic SO
Oc1ccc(N=Nc2ccc3c(c2)OCCO3)c2cccnc12 | 9.0 | 17.1 | 14.3* | -0.9 | 83.4* | 80.0
COc1cc(/C=N/Nc2nc(Nc3ccc(C)cc3)nc(-n3nc(C)cc3C)n2)cc(OC)c1OC | -0.9 | 28.8 | -0.8 | -0.1 | 58.1* | 109.3
C/C(=N\NC(=O)c1ccc(CN2CCc3ccccc3C2)cc1)c1ccccc1O | 0.1 | 95.8 | 1.0 | -1.5 | 64.4* | 92.1
O=C1CSC(c2cn(-c3ccccc3)nc2-c2cccs2)N1CC1CCCO1 (stereo unspecified) | 32.5* | 4.8 | -0.5 | 1.8 | 10.7 | 78.4
CCN1CCN(c2ccc(S(=O)(=O)N3CCOCC3)cc2NC(=O)C(C)Oc2ccc(F)cc2)CC1 (stereo unspecified) | 7.1 | x | x | -2.4 | x | 98.8
COC(=O)CN(c1ccccc1C)S(C)(=O)=O | 6.9 | -1.1 | -0.2 | -4.0 | -32.5 | 93.8
NS(=O)(=O)c1ccc(NC(=O)N2c3ccccc3Sc3ccccc32)cc1 | x | 55.3 | -0.2 | 7.1 | 8.0 | 91.8
NC(N)=N/N=C/c1ccc(OCc2ccc(Cl)cc2)cc1 | 16.0 | 13.6 | -1.0 | -2.2 | 60.7* | 92.1
O=C(c1cc(=O)c2ccccc2o1)N1CCN(c2ccccc2F)CC1 | -2.9 | 29.9 | -0.1 | -0.5 | -5.6 | 104.6
Cc1c(C(=O)N2CCN(S(=O)(=O)c3ccc(F)cc3)CC2)oc2ccccc12 | 10.6 | 3.8 | 0.0 | -2.2 | 56.0* | 103.4
C=CCC(C(=O)OC)(C(=O)OC)c1ccc([N+](=O)[O-])cc1[N+](=O)[O-] | -0.8 | x | -0.1 | -1.0 | 58.8* | 122.9
O=c1c(Cl)c(Cl)cnn1Cc1ccc(F)cc1 | -1.6 | 10.0 | -0.2 | -1.1 | -17.5 | 85.3
Cc1nc(C(=O)Nc2cc(Cl)ccc2Cl)nn1-c1cc(OC(C)C)c(Cl)cc1Cl | 1.3 | 14.2 | -1.1 | 1.9 | -15.3 | 94.5
CCn1c(=O)c(C(=O)NNC(=O)c2ccc(Cl)cc2Cl)c(O)c2ccccc21 | -0.1 | 7.3 | -0.3 | 3.6 | -5.0 | 74.1
COc1ccc(N(CC(=O)NCCC2=CCCCC2)S(=O)(=O)c2ccc(C)cc2)cc1OC | 6.9 | 22.2 | -1.0 | 1.0 | 46.2 | 131.6
CCN(CC)CCNC(=O)c1nn(-c2ccc(C)cc2)c(=O)c2c1c1ccccc1n2C | 4.2 | 20.0 | -3.9 | 0.6 | 60.3* | 110.9
C=CCNC(=O)C1CC2Cn3c(nc4cc5ccccc5cc43)C2N1C (stereo unspecified) | 18.9* | 18.7 | 1.4 | -4.6 | -18.5 | 100.7
COc1ccc(-n2cc(-c3ccccc3)[n+]3c2CCCCC3)cc1 | 4.2 | 25.8 | -0.1 | 0.2 | 81.4* | 92.2
O=C(N=C1N=C2C=CC(Br)=CN2Cc2ccccc21)c1ccc([N+](=O)[O-])cc1[N+](=O)[O-] | 5.2 | 10.2 | 0.8 | 4.5 | 56.6* | 124.7

Screening data deposited in PubChem by several laboratories.
